Test results taken from ChEMBL document CHEMBL3867451, “Phenolic Metabolites of Dalea ornata Affect Both Survival and Motility of the Human Pathogenic Hookworm Ancylostoma ceylanicum” (J Nat Prod, 2016).

Legend:
[1] = Toxicity in po dosed rat; assay type: organism-based; conditions: in vivo
[2] = Effect on Syrian hamster splenocytes proliferation assessed as stimulation index by BrdU-incorporation based colorimetric analysis; assay type: ADME, cell-based, Mesocricetus auratus; conditions: splenocyte
How it was run: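 Hamster spleens dissociated through strainers, red cells lysed, cells washed in RPMI. Plated in triplicate at 10⁵ cells per well with several doses of compound. 1% DMSO served as negative control, concanavalin A as positive control. Proliferation read by colorimetric BrdU incorporation. Index is mean OD450 of compound wells divided by mean OD450 of medium plus 1% DMSO wells, with 1 meaning no effect.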

Ancylostoma ceylanicum [3] = test: Anthelmintic activity against Ancylostoma ceylanicum isolated from infected Syrian hamster feces assessed as survival rate at 25 ug/ml measured on day 1 relative to control; assay type: functional; conditions: 24 h
Ancylostoma ceylanicum [4] = test: Anthelmintic activity against Ancylostoma ceylanicum isolated from infected Syrian hamster feces assessed as survival rate at 25 ug/ml measured on day 3 relative to control; assay type: functional; conditions: 72 h
Ancylostoma ceylanicum [5] = test: Anthelmintic activity against Ancylostoma ceylanicum isolated from infected Syrian hamster feces assessed as mortality at 10 ug/ml measured on day 3 relative to control; assay type: functional; conditions: 72 h
Ancylostoma ceylanicum [6] = test: Anthelmintic activity against Ancylostoma ceylanicum isolated from infected Syrian hamster feces assessed as survival rate at 25 ug/ml measured on day 5 (reference value: >95%); assay type: functional; conditions: 120 h
Ancylostoma ceylanicum [7] = test: Anthelmintic activity against Ancylostoma ceylanicum isolated from infected Syrian hamster feces assessed as survival rate at 25 ug/ml measured on day 4 relative to control; assay type: functional; conditions: 96 h
Ancylostoma ceylanicum [8] = test: Anthelmintic activity against Ancylostoma ceylanicum isolated from infected Syrian hamster feces assessed as survival rate at 25 ug/ml measured on day 2 relative to control; assay type: functional; conditions: 48 h
Ancylostoma ceylanicum [9] = test: Anthelmintic activity against Ancylostoma ceylanicum isolated from infected Syrian hamster feces assessed as motility at 25 ug/ml measured on day 5; assay type: functional
How it was run: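 Adult worms from hamster intestine washed in RPMI with fungizone (25 μg/mL) and 20× pen/strep, held overnight at 37 °C, 5% CO2 in that medium plus 50% FBS. Compound added from DMSO stock to 1% DMSO final; 1% DMSO negative control. Motility scored on a 0–3 scale, worms stimulated by microscope light and heat and gentle manipulation.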

Row | Compound | LD50 [1] [mg/kg] | Ratio [2] | survival at 25 µg/mL (Ancylostoma ceylanicum [3]) [%] | survival at 25 µg/mL (Ancylostoma ceylanicum [4]) [%] | mortality at 10 µg/mL (Ancylostoma ceylanicum [5]) [%] | survival at 25 µg/mL (Ancylostoma ceylanicum [6]) [%] | survival at 25 µg/mL (Ancylostoma ceylanicum [7]) [%] | survival at 25 µg/mL (Ancylostoma ceylanicum [8]) [%] | Activity (Ancylostoma ceylanicum [9]) [%]
1 | C=C(C)[C@H]1Cc2c(ccc3c2O[C@@H]2COc4cc(OC)c(OC)cc4[C@@H]2C3=O)O1 [ROTENONE] | 132 to 1500 |  |  |  |  |  |  |  | 
2 | COc1cc2c(cc1OC)[C@]1(O)C(=O)c3ccc4c(c3O[C@@H]1CO2)C=CC(C)(C)O4 [TEPHROSIN] |  | 0.8 to 1 | 77 | 0 | 100 | 0 | 0 | 3 | 
3 | COc1ccc2c(c1)O[C@@H]1c3ccc(O)cc3OC[C@H]21 |  | 0.8 to 1 | 100 | 100 |  | 100 | 100 | 100 | 
4 | C=CC(C)(C)c1cc([C@@H]2CC(=O)c3c(O)cc(O)c(CC=C(C)C)c3O2)c(O)cc1O |  | 0.8 to 1 | 100 | 100 |  | 100 | 100 | 100 | 
5 | CC(C)=CCc1c(O)c(O)cc2c1O[C@H](c1ccc(O)cc1)CC2=O |  | 0.8 | 100 | 90 |  | 83 | 83 | 97 | 
6 | Oc1ccc2c(c1)OC[C@@H]1c3cc4c(cc3O[C@H]21)OCO4 [(+)-MAACKIAIN] |  | 1 | 100 | 83 |  | 73 | 80 | 93 | 80
7 | COc1cc2c(cc1OC)[C@@H]1C(=O)c3ccc4c(c3O[C@@H]1CO2)C=CC(C)(C)O4 [DEGUELIN] |  | 0.8 to 1 | 100 | 40 |  | 0 | 0 | 50 | 
8 | C=CC(C)(C)c1cc([C@@H]2CC(=O)c3ccc(O)c(CC=C(C)C)c3O2)c(O)cc1O |  | 0.8 to 1 | 100 | 100 |  | 90 | 97 | 100 | 
9 | CC(C)=CCC/C(C)=C/Cc1c(O)ccc2c1O[C@H](c1ccc(O)cc1O)CC2=O |  | 0.8 to 1 | 100 | 100 |  | 93 | 100 | 100 | 
10 | CC(C)=CCc1c(O)ccc2c1O[C@H](c1ccc(O)cc1O)CC2=O |  | 0.8 to 1 | 100 | 90 |  | 80 | 80 | 100 | 
11 | CC(C)=CCc1c(O)cc(O)c2c1O[C@H](c1ccc(O)cc1O)CC2=O [LEACHIANONE G] |  | 0.8 to 1 | 100 | 93 |  | 87 | 93 | 97 | 
